# High-throughput results as filed in PubChem.
# In the library only some 2.4% were active in any assay of this set; here they are far more common.
# EP2 mod: EP2 receptor modulators, cAMP readout, primary screen, cell-based, HTRF cAMP, PGE2 stimulation | 0.83% of 260,000 active | EP2-expressing cells, cAMP HTRF FRET, PGE2 co-stimulation | induction, % at 25 µM | AID 940, 2007;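 active means compounds whose cAMP rise, as percent of the full-agonist control response, exceeds 60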;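 further: rat C6 glioma line stably carrying human EP2 under a CMV promoter; the protocol text gives 20 µM as final concentration; 100% = response of wells given 1 µM PGE2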
# Target sequence (P43116 whole entry, looked up): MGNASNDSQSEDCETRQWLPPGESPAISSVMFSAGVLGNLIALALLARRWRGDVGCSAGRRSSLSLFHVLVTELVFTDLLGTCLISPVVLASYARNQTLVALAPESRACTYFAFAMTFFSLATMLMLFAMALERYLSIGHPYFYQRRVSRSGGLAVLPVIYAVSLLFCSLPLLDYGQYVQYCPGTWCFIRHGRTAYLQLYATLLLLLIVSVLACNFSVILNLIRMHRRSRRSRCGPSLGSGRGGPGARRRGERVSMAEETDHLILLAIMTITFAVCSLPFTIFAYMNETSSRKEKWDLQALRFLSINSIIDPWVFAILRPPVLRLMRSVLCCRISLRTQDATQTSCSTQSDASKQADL
# b-catenin transl: modulators of beta-catenin nuclear translocation, primary screen, imaging, HeLa cells, immunofluorescence, high-content. nuclear translocation activity, % at 5 µM. 0.3% of 190,000 active;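 active means nuclear translocation activity above 50% at 5 µM, with a well cell count of 50 or more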;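 further: per-cell ratio of nuclear to cytoplasmic median beta-catenin stain intensity; plate controls were DMSO negative control for no effect and GSK-3 inhibitor IX positive control for full effect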
#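 System: Human HeLa cells, endogenous beta-catenin | Compound dosing: 5 µM primary, 0.02–20 µM confirmation | Timing: 24 h compound exposure at 37°C, 5% CO2 | Measured by: Fluorescence imaging of beta-catenin antibody stain plus DAPI | Read-out basis: % activation of per-cell nuclear versus cytoplasmic median beta-catenin signal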
# Efa HMGR inh: inhibitors of E. faecalis class II HMGR, primary screen, biochemical, Enterococcus faecalis | HMG-CoA reductase (Enterococcus faecalis, mvaE) | purified E. faecalis HMGR, NADPH absorbance 340 nm kinetic | inhibition, % at 10 µM | 0.41% of 190,000 active;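 active means inhibition above a set limit, the median over all tested compounds plus 3 SD, cut at about 9.5% in these data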;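 further: enzyme runs in reverse so mevalonate oxidation gives rising NADPH absorbance; 0% = complete reaction with DMSO and 100% = background rate lacking mevalonate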
# TbHK1 inh: Trypanosoma brucei hexokinase 1 inhibitors, primary screen, biochemical, G6PDH-coupled NADH absorbance, MLSCN library; AID 1430, 2008; recombinant TbHK1, G6PDH-coupled NADH A340; hexokinase 1 [Trypanosoma brucei]; inhibition, % at 10 µM; 0.11% of 220,000 active;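 active means inhibition of 50% or more in the single-dose primary screen; inactive means inhibition below 50%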
# MT stabilizer: microtubule stabilizers in HeLa cells, primary screen, imaging, high-content imaging | HeLa tubulin immunostaining HCS, 24 h; share of cells brighter than vehicle mean+2SD | % tubulin-high responders, % at 10 µM | 0.83% of 200,000 active;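 active means plate Z-score above 3 for both tubulin-high and condensed-nucleus cell shares, with cell loss under 80%, at 10 µM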;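 further: anti alpha tubulin signal scored within the nucleus-defined area of each cell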
# EP2 antag: human EP2 receptor antagonists, primary screen, TR-FRET cAMP, C6 glioma cells; Prostaglandin E2 receptor EP2 subtype (Homo sapiens), P43116; C6 glioma cells expressing human EP2; cells stimulated with saturating PGE2; inhibition, % at 25 µM; 0.52% of 260,000 active; AID 1422, 2008;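 active means percent inhibition above 40 after rounding to a whole number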;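 further: rat C6 glioma host cells with rolipram phosphodiesterase inhibitor present; the protocol text gives 20 µM as final concentration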
# The depositor's hits bear a star; x = no result shown; ! = not active in a repeat.
SMILES,EP2 mod,b-catenin transl,Efa HMGR inh,TbHK1 inh,MT stabilizer,EP2 antag
CCN(Cc1ccncc1)Cc1c(O)ccc2ccccc12,-46.4,-1.8,5.0,2.0,1.3,7.9
CCCN1CCN(c2ncnc3c2nnn3Cc2ccccc2)CC1,-21.3,71.9*,3.2,10.2,57.5*,x
CCOC(=O)C(C)On1c(-c2ccccc2)nc2ccc([N+](=O)[O-])cc21 (stereo not given),62.1*,-0.6,-0.8,-23.7,1.2,14.4
Cc1ccc2[nH]c(=O)c(CN(Cc3ccc(F)cc3)S(=O)(=O)c3ccc4c(c3)OCCO4)cc2c1,-95.0,x,x,x,x,20.2
Cc1[nH][nH]c(=O)c1C(c1ccc(-c2ccc(Cl)c(Cl)c2)o1)c1c(C)[nH][nH]c1=O,-6.3,x,8.9,4.2,1.7,3.5
COCc1[nH]nc2c1C1(CCC(C(C)(C)C)CC1)C(C#N)=C(N)O2 (stereo not given),-80.1,x,x,x,x,34.0
O=c1ccsn1Cc1ccccc1,-43.0,0.3,-3.2,0.6,1.4,65.1*
COC(=O)c1ccccc1NC(=O)CN(c1ccc(OC)cc1)S(C)(=O)=O,35.8,2.2,-0.1,-2.2,29.1*,3.6
COC(=O)/C(=C/c1c[nH]c2ccccc12)NC(C)=O,-15.4,-1.4,-7.7,-41.2,0.5,9.7
CCN(CC)c1ccc(-c2n[nH]c(=S)n2-c2ccccc2)cc1,26.0,4.3,-7.3,-2.2,24.8*,13.2
COc1ccccc1N(C)S(=O)(=O)c1ccc(C(=O)OCC(N)=O)cc1,-48.9,-2.3,-3.7,-2.9,2.1,3.5
COc1ccc(N(C)C2=NS(=O)(=O)c3ccccc32)cc1,-1.4,27.7,-3.1,-6.7,49.3*,10.0
O=[N+]([O-])c1ccc2c(c1)Cc1cc(N=Cc3ccc4c(c3)OCO4)ccc1-2,-25.9,x,x,x,x,50.8*
Cc1ccc2nc(N3C(=O)C(O)=C(C(=O)c4ccco4)C3c3ccco3)sc2c1 (stereo not given),11.8,x,x,x,x,35.4
COc1ccc(NC(=O)CSc2nc3ccccc3cc2Cc2ccccc2)cc1,57.0,x,-1.8,1.1,9.4,7.5
CCOC(=O)c1cc2sc(C)cc2n1CC(=O)NCCc1ccc(OC)c(OC)c1,6.5,x,x,x,x,16.2
COc1ccc(C2=CC3=C(Br)C(=O)C(C)(O)C(=O)C3=CO2)cc1 (stereo not given),-29.4,0.3,x,-6.5,x,133.8*
CCOc1ccc(/C(O)=C2/C(=O)C(=O)N(CC3CCCO3)C2c2ccco2)cc1 (stereo not given),32.9,-0.5,28.6*,-20.3,1.6,16.1
Cc1ccc(C2(O)CCN(Cc3cnn(-c4ccc(F)cc4)c3)CC2)cc1,-86.8,x,x,x,x,2.9
Cc1ccc(C(=O)N2C(=O)C(c3ccccc3)Oc3ccccc32)cc1 (stereo not given),87.2*,-0.5,x,-13.6,x,9.8
O=C(NNC(=O)C1CCN(S(=O)(=O)c2ccc(Cl)cc2)CC1)c1ccncc1,9.8,-0.7,13.4*,-3.7,x,6.5
COc1cc2c(c3oc(-c4ccccc4)cc(=O)c13)C=CC(C)(C)O2,-12.5,-2.4,-3.7,-12.2,2.6,49.5*
Cc1c(Cc2ccc3c(c2)OCO3)sc(NC(=O)C(C)(C)C)c1C#N,-5.8,-0.7,0.2,-2.1,21.7*,8.0
Cc1ccc(C)c2[nH]c(=O)c(C(c3nnnn3C3CCCC3)N3CCc4ccccc43)cc12 (stereo not given),101.2*,x,x,x,x,10.2
COC(=O)c1c(NC(=O)c2ccc(N(C)S(=O)(=O)c3ccc(C)cc3)cc2)sc2c1CCCC2,10.9,-0.1,-1.5,-13.9,4.6,9.3
SMILES,EP2 mod,b-catenin transl,Efa HMGR inh,TbHK1 inh,MT stabilizer,EP2 antag
c1ccc(Cn2nnc3c(N4CCCCCC4)ncnc32)cc1,-2.0,-3.5,1.7,-4.1,1.3,6.8
CCc1c(O)nc(SCC(=O)Nc2ccc(C(=O)OC)cc2)[nH]c1=O,-5.5,x,x,x,x,7.0
O=c1c2c(-c3cccs3)csc2[nH]c(=S)n1-c1ccccc1,-1.4,0.5,-3.6,-1.3,2.4,65.8*
NC(=O)c1ccc(N=Nc2c(O)c3ccccc3[nH]c2=O)cc1,-21.5,-1.6,x,-3.0,x,13.9
COc1ccccc1NC(=O)c1sc2nc3cc(C)cc(C)c3cc2c1N,-6.8,x,x,x,x,11.1
COc1cc(Cl)cc(Cl)c1C1C(C#N)=C(N)OC2=C1C(=O)CC(C)(C)C2 (stereo not given),31.8,x,x,x,x,13.8
CC1CCN(c2nc3c(c(=O)[nH]2)CCN(Cc2ccc(F)c(F)c2)C3)CC1,-40.4,x,x,x,x,15.8
CC(C)(C)NC(=O)COC(=O)CCC(=O)c1ccc(F)cc1,-7.8,-1.2,-0.2,8.0,4.0,89.4*
O=C(c1cn(-c2ccccc2)nc1-c1ccccc1)N1CCN(c2ccccn2)CC1,17.4,-4.0,1.4,0.8,36.0*,8.7
Oc1c(Br)cc(Br)cc1CN(Cc1cc(Br)cc(Br)c1O)C1CCCCC1,-25.6,x,x,x,x,40.1*
COc1ccc(-c2nc(NC(=O)C3CC(=O)N(c4ccc5c(c4)OCCO5)C3)sc2C)cc1 (stereo not given),-49.8,x,-0.2,-3.7,11.2*,6.3
COc1ccc(NC(=O)CCN2C(=O)/C(=C/c3cc(OC)c(OC)c(OC)c3)SC2=S)cc1,-6.3,x,x,x,x,11.1
CC1=NN(C(=O)c2ccc(C(C)(C)C)cc2)C(O)(C(F)(F)F)C1 (stereo not given),21.9,x,x,x,x,14.3
COc1cccc(CC2(CO)CCCN(Cc3ccc(-c4ccco4)cc3)C2)c1 (stereo not given),-36.1,2.9,-5.3,-12.0,2.0,3.3
CN(CCc1ccccn1)c1ccc2c(c1)C(=O)c1ccccc1-2,-63.1,x,x,x,x,74.6*
O=C(c1ccc(Cl)cc1)N1CCn2c1nc1ccccc12,-13.6,-7.9,-7.5,8.6,3.7,97.1*
O=C1CC(C(=O)Nc2cc(Cl)ccc2Cl)n2ncnc2N1 (stereo not given),26.7,0.7,-5.6,5.0,1.8,9.9
Cc1ccccc1OCCn1c(=O)sc2ccccc21,63.1*!,1.6,-2.2,2.3,4.2,2.0
Cc1cc(-c2cn[nH]c2C2CCCN(C(=O)Cc3ccc(F)cc3)C2)on1 (stereo not given),-20.9,x,x,x,x,x
CN(C)Cc1c(O)ccc2ccccc12,-21.7,0.2,x,-3.3,x,5.7
Cc1ccc2nc(SCC(=O)NCCc3c[nH]c4ccccc34)c(C#N)cc2c1,-41.8,x,x,x,x,13.4
COc1cccc(NC(=O)CSc2nc3cc(OC)ccc3cc2C#N)c1,66.6*,x,x,x,x,6.2
COCCCN1C(=O)C(=O)/C(=C(\O)c2cccc(OC)c2)C1c1ccco1 (stereo not given),-21.5,x,x,x,x,7.4
COc1ccccc1NC(=O)Cn1cnc2scc(-c3ccc(C)c(C)c3)c2c1=O,-0.8,x,x,x,x,12.6
CCOc1ccc(C(=O)NCC2CCCO2)cc1OCC (stereo not given),-15.1,-1.3,13.0*,3.1,0.8,11.2
